The record followed here is ChEMBL document CHEMBL1156500, “Characterization of the metabolic activation of hepatitis C virus nucleoside inhibitor beta-D-2'-Deoxy-2'-fluoro-2'-C-methylcytidine (PSI-6130) and identification of a novel active 5'-triphosphate species” (J Biol Chem, 2007).

Calls of active or inactive are those of the source. No cut-off for these calls is given here.

For series [1], the system named is Hepatitis C virus. The series is described as follows: Antiviral activity against HCV 1b Con1 in 2209-23 cells after 72 hrs by luciferase based replicon assay. The format is functional, organism-based, Hepacivirus hominis. The following applies: genotype 1b Con 1, 2209-23, 72 h. A digest of the protocol: (§1)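 Huh7-derived 2209-23 cells carrying a bicistronic genotype 1b Con1 subgenomic HCV replicon with a Renilla luciferase reporter of RNA replication. Cells were exposed to compound for 72 h, and dose-dependent reduction of luciferase activity was measured to give IC50.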
(A replicon is a self-replicating genome or part of one, used to study replication in cells.)

Series [2] has as its system Hepatitis C virus. The series is described as follows: Antiviral activity against HCV 1b Con1 in 2209-23 cells upto 100 uM after 72 hrs by luciferase based replicon assay. In kind it is functional, organism-based. Conditions: Hepacivirus hominis, genotype 1b Con 1. The procedure, abridged: as §1
Series [3] relates to Hepatitis C virus. The series is described as follows: Inhibition of RNA synthesis activity of […]. Conditions: for Km: Hepatitis C virus subtype 1b; for Km / IC50: Con1; for IC50: Hepatitis C virus.
Series [4] concerns Hepatocyte. Kind of series: Drug uptake in human hepatocyte assessed as time needed for triphosphate to be reduced to half of maximum level. In kind it is ADME, cell-based, Liver. Conditions: hepatocytes. The procedure, abridged: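 Hepatocytes from 4 donors were loaded for 24 h with 2 μM 3H-drug (10 μCi/ml), washed, and placed in drug-free medium. Duplicate samples were taken 0–72 h later and analysed for triphosphates by radio-HPLC. Half-life came from a single-phase exponential decay fit, mean ± S.D. (n = 4).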

Series [5] has as its system Hepatitis C virus. Kind of series: Inhibition of RNA synthesis activity of […] 1b Con1 replicase. Further details: species or system Hepatitis C virus subtype 1b. A digest of the protocol: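 Membrane-associated native replication complexes were isolated from 2209-23 replicon cells, with 20 μl reactions. One format used 2.5×10^6 cell equivalents for 60 min. The other used 3.1×10^6 cell equivalents for 90 min in 50 mM HEPES pH 7.5, 5 mM MgCl2, actinomycin D, 1 mM ATP/GTP/CTP, 0.4 μM [α-33P]UTP and a creatine phosphate regeneration system.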

As a reminder, the IC50 is the concentration needed to halve the response being measured. In turn, `C[C@@]1(F)[C@H](O)[C@@H](CO)O[C@H]1n1ccc(=O)[nH]c1=O` came in with an IC50 in series [1] above 100000 nM. For the same compound, the outcome in series [2] was inactive.
By Km is commonly meant the substrate concentration at which the rate is half of its maximum. With `O=c1ccn([C@@H]2O[C@H](COP(=O)(O)OP(=O)(O)OP(=O)(O)O)[C@@H](O)[C@H]2O)c(=O)[nH]1`, in series [3], the Km came out at 0.37 µM.
In the case of `Nc1ccn([C@@H]2O[C@H](COP(=O)(O)OP(=O)(O)OP(=O)(O)O)[C@@H](O)[C@H]2O)c(=O)n1`, the Km in series [3] was 0.22 µM.
By Ki is commonly meant the dissociation constant of the complex between target and ligand, obtained from inhibition or displacement. A high value points to lower affinity. As for `C[C@@]1(F)[C@H](O)[C@@H](COP(=O)(O)OP(=O)(O)OP(=O)(O)O)O[C@H]1n1ccc(N)nc1=O` [PSI-6130-TP], the t1/2 in series [4] amounted to 4.7 h. In series [3], this compound displayed a Ki of 23 nM and an IC50 of 130 nM. The same compound had a half-inhibitory concentration (IC50) in series [5] of 340 nM.
For the compound `C[C@@]1(F)[C@H](O)[C@@H](COP(=O)(O)OP(=O)(O)OP(=O)(O)O)O[C@H]1n1ccc(=O)[nH]c1=O` [GS-461203], in series [3], the affinity corresponds to a Ki of 141 nM. The results for the IC50 in series [3] and in series [5] were 520 nM and 1190 nM, respectively.
